{"source": "paper PMC11382152", "about": "(The Journal of Organic Chemistry, 2024)", "experiment_in_all_cases": "MIC assay", "type_in_all_cases": "cell-based", "key": {"[1]": {"test_system": "Bacillus subtilis ATCC 6051", "conditions": "ATCC6051", "summary_of_the_method": "(§1)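 Test compounds were prepared as trifluoroacetate salts and assayed for MIC against a Gram-positive panel: B. subtilis, S. epidermidis, MSSA and MRSA. E. coli served as the Gram-negative negative-control organism. The natural parent peptide and vancomycin served as positive controls.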"}, "[2]": {"test_system": "Escherichia coli ATCC 10798", "conditions": "ATCC10798", "summary_of_the_method": "as §1"}, "[3]": {"test_system": "Staphylococcus epidermidis ATCC 14990", "conditions": "ATCC14990", "summary_of_the_method": "as §1"}}, "data": [{"smiles": "CN[C@H](CC(C)C)C(=O)N[C@H]1C(=O)N[C@@H](CC(N)=O)C(=O)N[C@H]2C(=O)N[C@H]3C(=O)N[C@H](C(=O)N[C@H](C(=O)O)c4cc(O)cc(O)c4-c4cc3ccc4O)[C@H](O)c3ccc(c(Cl)c3)Oc3cc2cc(c3O[C@@H]2O[C@H](CO)[C@@H](O)[C@H](O)[C@H]2O[C@H]2C[C@](C)(N)[C@H](O)[C@H](C)O2)Oc2ccc(cc2Cl)[C@H]1O", "note": "[vancomycin]", "values": [{"measurement": "MIC", "setting": "[1]", "result": "0.125 to 0.25", "unit": "µg/mL"}, {"measurement": "MIC", "setting": "[2]", "result": "> 32", "unit": "µg/mL"}, {"measurement": "MIC", "setting": "[3]", "result": 2, "unit": "µg/mL"}]}]}
